# Experimental data taken from ChEMBL document CHEMBL5649170, “Sustained microglial depletion with CSF1R inhibitor impairs parenchymal plaque development in an Alzheimer's disease model” (Nat Commun, 2019).
# pIC50: −log10 of the molar value.
# Columns and labels:
# [1] = target: G protein-coupled receptor kinase 3 (Homo sapiens, UniProt P35626); assay: Inhibition of ADRBK2 (unknown origin)
# [2] = target: Death-associated protein kinase 3 (Homo sapiens, UniProt O43293); assay: Inhibition of DAPK3 (unknown origin)
# Death-associated protein kinase 3, sequence (O43293 whole entry): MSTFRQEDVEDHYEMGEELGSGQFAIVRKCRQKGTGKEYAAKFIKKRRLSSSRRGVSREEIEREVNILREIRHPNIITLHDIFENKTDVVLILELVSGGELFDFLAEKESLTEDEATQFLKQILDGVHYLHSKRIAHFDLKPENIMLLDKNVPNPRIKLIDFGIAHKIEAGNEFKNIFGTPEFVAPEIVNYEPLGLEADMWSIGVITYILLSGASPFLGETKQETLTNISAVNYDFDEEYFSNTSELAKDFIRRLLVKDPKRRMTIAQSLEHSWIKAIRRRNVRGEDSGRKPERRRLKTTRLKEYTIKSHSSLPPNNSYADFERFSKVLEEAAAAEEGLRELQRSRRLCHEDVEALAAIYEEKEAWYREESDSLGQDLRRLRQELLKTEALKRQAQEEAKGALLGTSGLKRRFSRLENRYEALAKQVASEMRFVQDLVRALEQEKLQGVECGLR
# Ephrin type-B receptor 1 = Ephrin type-B receptor 1 (Homo sapiens, UniProt P54762); assay: Inhibition of EPHB1 (unknown origin)
# Ephrin type-B receptor 1, sequence (P54762 whole entry): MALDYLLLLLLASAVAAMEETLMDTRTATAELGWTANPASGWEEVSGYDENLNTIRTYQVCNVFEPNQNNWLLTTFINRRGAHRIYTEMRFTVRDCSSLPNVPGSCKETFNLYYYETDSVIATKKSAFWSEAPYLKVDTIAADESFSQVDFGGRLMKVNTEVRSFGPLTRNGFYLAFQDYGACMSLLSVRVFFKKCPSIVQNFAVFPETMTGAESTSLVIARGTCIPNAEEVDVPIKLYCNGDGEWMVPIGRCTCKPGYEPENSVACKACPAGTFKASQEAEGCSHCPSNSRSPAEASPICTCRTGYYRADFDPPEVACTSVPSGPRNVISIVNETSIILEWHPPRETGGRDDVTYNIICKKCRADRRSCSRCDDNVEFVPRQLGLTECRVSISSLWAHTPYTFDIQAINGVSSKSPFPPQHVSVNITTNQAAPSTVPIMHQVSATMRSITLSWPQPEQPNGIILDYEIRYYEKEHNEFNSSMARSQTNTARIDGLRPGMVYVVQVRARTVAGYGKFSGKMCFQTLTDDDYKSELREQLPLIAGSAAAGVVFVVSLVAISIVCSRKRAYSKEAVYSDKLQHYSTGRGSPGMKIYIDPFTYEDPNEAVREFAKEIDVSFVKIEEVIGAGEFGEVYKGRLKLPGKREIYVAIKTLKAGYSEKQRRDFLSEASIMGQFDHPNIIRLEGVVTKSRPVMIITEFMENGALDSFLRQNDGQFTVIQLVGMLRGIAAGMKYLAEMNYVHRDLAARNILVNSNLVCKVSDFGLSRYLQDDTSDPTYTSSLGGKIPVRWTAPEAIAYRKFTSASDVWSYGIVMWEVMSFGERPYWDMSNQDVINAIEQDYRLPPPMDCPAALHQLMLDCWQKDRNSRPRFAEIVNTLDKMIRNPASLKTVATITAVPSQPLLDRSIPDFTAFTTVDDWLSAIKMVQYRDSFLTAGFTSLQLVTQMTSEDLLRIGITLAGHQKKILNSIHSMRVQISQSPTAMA
# [3] = target: G protein-coupled receptor kinase 5 (Homo sapiens, UniProt P34947); assay: Inhibition of GRK5 (unknown origin)
# G protein-coupled receptor kinase 5, sequence (P34947 whole entry): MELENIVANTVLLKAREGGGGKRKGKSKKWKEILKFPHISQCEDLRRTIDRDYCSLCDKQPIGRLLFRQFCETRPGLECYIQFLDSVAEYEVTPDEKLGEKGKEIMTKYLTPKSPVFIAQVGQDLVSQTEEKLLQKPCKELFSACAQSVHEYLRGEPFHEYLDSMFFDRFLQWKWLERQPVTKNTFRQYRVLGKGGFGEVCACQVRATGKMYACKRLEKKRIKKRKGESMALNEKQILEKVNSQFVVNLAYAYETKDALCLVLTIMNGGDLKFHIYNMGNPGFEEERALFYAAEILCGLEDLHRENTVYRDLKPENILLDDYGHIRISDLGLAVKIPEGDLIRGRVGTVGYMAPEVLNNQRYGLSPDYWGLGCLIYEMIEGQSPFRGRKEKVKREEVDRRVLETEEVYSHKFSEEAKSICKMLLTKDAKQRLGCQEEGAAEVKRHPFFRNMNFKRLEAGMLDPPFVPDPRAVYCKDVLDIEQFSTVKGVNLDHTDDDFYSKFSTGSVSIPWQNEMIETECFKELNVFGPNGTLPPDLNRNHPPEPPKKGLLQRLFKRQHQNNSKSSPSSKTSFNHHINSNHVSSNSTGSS
# [4] = target: Glycogen synthase kinase-3 alpha (Homo sapiens, UniProt P49840); assay: Inhibition of GSK3A (unknown origin)
# Glycogen synthase kinase-3 alpha, sequence (P49840 whole entry): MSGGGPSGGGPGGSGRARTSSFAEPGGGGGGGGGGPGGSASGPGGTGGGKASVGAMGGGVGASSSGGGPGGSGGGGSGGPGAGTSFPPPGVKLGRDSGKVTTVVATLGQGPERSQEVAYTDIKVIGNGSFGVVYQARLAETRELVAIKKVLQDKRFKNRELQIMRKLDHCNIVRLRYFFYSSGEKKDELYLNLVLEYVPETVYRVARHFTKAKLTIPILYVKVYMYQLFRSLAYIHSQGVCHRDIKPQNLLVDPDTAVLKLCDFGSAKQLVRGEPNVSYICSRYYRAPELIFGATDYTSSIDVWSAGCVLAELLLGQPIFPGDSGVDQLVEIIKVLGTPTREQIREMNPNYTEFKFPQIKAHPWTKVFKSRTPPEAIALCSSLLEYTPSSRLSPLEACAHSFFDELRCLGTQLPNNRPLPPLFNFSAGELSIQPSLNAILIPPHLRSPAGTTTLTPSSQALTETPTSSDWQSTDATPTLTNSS
# [5] = target: Tyrosine-protein kinase HCK (Homo sapiens, UniProt P08631); assay: Inhibition of HCK (unknown origin)
# Tyrosine-protein kinase HCK, sequence (P08631 whole entry): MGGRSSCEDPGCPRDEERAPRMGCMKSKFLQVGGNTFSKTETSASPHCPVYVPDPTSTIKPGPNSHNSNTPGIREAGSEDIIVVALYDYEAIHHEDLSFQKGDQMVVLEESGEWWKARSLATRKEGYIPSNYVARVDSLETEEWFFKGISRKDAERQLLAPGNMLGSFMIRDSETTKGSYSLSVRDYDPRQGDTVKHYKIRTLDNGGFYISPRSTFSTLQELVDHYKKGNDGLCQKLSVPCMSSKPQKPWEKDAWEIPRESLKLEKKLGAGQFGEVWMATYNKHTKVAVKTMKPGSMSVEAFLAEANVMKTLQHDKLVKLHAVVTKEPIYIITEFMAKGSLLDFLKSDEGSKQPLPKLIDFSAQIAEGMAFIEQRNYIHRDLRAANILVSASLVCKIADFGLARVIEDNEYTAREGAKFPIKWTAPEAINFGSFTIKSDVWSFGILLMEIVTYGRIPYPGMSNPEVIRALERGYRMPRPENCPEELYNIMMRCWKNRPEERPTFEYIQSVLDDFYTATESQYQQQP
# Insulin receptor = Insulin receptor (Homo sapiens, UniProt P06213); assay: Inhibition of INSR (unknown origin)
# [6] = target: cAMP-dependent protein kinase catalytic subunit PRKX (Homo sapiens, UniProt P51817); assay: Inhibition of PRKX (unknown origin)
# cAMP-dependent protein kinase catalytic subunit PRKX, sequence (P51817 whole entry): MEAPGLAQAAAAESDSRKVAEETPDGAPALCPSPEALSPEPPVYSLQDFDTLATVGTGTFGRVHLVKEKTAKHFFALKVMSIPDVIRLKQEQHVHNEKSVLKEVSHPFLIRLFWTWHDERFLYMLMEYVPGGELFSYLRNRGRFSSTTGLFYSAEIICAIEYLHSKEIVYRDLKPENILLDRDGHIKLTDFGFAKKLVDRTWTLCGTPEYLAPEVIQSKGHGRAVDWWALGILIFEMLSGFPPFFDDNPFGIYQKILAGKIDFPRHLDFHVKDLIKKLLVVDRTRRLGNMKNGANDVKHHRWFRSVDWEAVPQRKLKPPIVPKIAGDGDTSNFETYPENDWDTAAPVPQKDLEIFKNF
# Sphingosine kinase 1 = Sphingosine kinase 1 (Homo sapiens, UniProt Q9NYA1); assay: Inhibition of SPHK1 (unknown origin)
# Sphingosine kinase 1, sequence (Q9NYA1 whole entry): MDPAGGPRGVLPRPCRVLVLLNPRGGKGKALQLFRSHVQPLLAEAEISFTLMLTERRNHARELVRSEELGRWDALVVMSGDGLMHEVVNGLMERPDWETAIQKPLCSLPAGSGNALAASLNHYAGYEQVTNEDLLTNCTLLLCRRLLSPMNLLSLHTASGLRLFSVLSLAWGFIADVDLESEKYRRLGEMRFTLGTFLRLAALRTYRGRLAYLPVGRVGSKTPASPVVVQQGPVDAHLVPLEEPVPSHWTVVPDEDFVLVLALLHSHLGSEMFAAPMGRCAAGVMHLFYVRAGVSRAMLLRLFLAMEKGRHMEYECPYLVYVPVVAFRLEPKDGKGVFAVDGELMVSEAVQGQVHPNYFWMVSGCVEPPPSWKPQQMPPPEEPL
# [7] = target: Tyrosine-protein kinase Yes (Homo sapiens, UniProt P07947); assay: Inhibition of YES1 (unknown origin)
# Tyrosine-protein kinase Yes, sequence (P07947 whole entry): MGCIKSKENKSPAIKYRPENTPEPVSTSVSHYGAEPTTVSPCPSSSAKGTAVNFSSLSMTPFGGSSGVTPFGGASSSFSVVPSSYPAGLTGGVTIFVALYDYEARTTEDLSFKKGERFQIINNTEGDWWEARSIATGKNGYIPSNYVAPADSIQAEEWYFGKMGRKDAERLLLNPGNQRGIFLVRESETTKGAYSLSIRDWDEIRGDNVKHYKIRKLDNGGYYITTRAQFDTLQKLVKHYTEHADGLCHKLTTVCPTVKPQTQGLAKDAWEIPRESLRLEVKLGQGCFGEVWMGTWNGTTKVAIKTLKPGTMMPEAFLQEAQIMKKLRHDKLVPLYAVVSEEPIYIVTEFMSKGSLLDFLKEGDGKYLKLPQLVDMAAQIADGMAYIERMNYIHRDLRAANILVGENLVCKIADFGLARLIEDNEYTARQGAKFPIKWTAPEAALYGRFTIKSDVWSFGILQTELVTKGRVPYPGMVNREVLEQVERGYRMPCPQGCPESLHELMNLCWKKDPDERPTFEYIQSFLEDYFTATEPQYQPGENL
# [8] = Clearance in mouse at 1.92 mg/kg, iv administered as single dose; assay type: ADME, organism-based; conditions: in vivo
# [9] = Clearance in female rat at 1.13 mg/kg, iv administered as single dose; assay type: ADME, organism-based; conditions: in vivo
# [10] = Volume of distribution at steady state in monkey at 1.35 mg/kg, iv administered as single dose; assay type: ADME, organism-based, Macaca mulatta; conditions: rhesus monkey, in vivo, read-out: Vdss
# [11] = AUC (0 to 24 hrs) in 5XFAD mouse plasma at 1200 ppm administered as rodent chow for 180 days; assay type: ADME, cell-free; conditions: route po, time 180 day
# [12] = Drug concentration in wildtype mouse brain at 1200 ppm administered as rodent chow for 10 to 24 weeks; assay type: ADME, tissue-based; conditions: in vivo, po, time 10-24 weeks, read-out: Ct
# Outline: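 WT or 5xFAD mice were started at 1.5 months of age on PLX5622 formulated at 1200 ppm in AIN-76A chow, with control chow as comparison. Feeding ran for 10 or 24 weeks. Terminal plasma and brain drug levels were then measured. Groups were sex-balanced and compared by two-tailed independent t-test.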
# Mus musculus [13] = assay: Antialzheimer activity in 5XFAD mouse assessed as time in platform zone at 1200 ppm administered as rodent chow for 10 to 24 weeks by Morris water maze test (reference value: 0 to 27 sec); assay type: functional; conditions: route po, time 10-24 weeks
# Outline: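 Morris water maze: a circular pool was filled with opaque water (white paint added), and mice were given four trials per acquisition day. Twenty-four hours after the last acquisition day, the platform was removed for a 60 s probe trial. Mice had been on 1200 ppm PLX5622 or control chow for 10 or 24 weeks from 1.5 months of age.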
# Mus musculus [14] = assay: Antialzheimer activity in 5XFAD mouse assessed as number of Thio-S positive plaques per FOV in thalamus at 1200 ppm administered as rodent chow starting from 1.5 months and measured after 4 months by Thio-S staining based confocal microscopic analysis (reference value: 139 to 224); assay type: functional; conditions: route po, time 2.5 months, 1825 h
# Mus musculus [15] = assay: Effect on APP processing pathway in wildtype mouse assessed as C-terminal PS1 protein signal intensity in cortex at 1200 ppm administered as rodent starting from 1.5 months and measured after 7 months (reference value: 5.248 to 133.048 %); assay type: functional; conditions: route po, time 5.5 months, 4015 h
# [16] = Effect on Hexb gene expression in wild type mouse thalamus at 1200 ppm administered as rodent chow starting from 1.5 months and measured after 7 months by RNA-Seq analysis (reference value: 45.201 to 52.726 RPKM); assay type: functional; conditions: route po, time 5.5 months, 4015 h
# [17] = Effect on Itgax gene expression in wild type mouse cortex at 1200 ppm administered as rodent chow starting from 1.5 months and measured after 7 months by RNA-Seq analysis (reference value: 0.069 to 0.218 RPKM); assay type: functional; conditions: route po, time 5.5 months, 4015 h
# [18] = Prevention of Nos1ap gene downregulation in 5XFAD mouse hippocampus assessed as percent change in Reads Per kilo base per Million mapped reads at 1200 ppm administered as rodent chow starting from 1.5 months and measured after 7 months by RNA-Seq analysis (reference value: 58.209 to 93.063 %); assay type: functional; conditions: route po, time 5.5 months, 4015 h
# [19] = Prevention of Gls gene downregulation in 5XFAD mouse hippocampus assessed as percent change in Reads Per kilo base per Million mapped reads at 1200 ppm administered as rodent chow starting from 1.5 months and measured after 7 months by RNA-Seq analysis (reference value: 58.522 to 73.849 %); assay type: functional; conditions: route po, time 5.5 months, 4015 h
# [20] = target: T1, Macrophage colony-stimulating factor 1 receptor (Mus musculus) (UniProt P09581); assay: In vivo inhibition of CSF1R in wildtype mouse assessed as number of GFAP positive cells per FOV at 1200 ppm administered as rodent chow starting from 1.5 months and measured after 4 months by immunolabeling based confocal microscopic analysis (reference value: 1 to 7); assay type: functional; conditions: route po, time 2.5 months
# T1 sequence (whole entry): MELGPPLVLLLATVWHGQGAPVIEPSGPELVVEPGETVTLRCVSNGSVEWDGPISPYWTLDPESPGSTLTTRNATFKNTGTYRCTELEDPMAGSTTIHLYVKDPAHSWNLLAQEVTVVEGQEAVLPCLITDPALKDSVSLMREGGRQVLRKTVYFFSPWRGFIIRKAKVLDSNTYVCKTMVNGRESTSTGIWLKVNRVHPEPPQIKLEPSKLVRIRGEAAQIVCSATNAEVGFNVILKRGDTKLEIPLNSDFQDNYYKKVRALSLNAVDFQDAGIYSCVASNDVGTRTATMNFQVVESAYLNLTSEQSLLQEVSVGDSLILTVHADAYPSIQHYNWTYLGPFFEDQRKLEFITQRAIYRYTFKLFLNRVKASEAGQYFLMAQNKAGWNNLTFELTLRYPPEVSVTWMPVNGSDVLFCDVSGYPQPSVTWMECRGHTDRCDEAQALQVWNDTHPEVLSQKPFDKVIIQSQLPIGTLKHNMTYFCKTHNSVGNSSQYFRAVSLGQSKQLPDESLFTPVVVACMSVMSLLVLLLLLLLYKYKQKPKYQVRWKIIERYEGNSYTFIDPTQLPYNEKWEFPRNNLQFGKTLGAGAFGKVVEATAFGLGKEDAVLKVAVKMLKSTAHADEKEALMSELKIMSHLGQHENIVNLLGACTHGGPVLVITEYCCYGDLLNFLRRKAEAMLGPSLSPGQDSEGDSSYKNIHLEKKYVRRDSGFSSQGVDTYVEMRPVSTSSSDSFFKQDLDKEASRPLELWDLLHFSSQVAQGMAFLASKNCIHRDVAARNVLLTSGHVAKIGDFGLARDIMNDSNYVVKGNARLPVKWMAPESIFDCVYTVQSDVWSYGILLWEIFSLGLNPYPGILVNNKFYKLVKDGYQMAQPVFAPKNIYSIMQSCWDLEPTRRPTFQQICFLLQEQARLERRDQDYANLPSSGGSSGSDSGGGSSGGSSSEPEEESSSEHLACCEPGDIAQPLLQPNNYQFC
# G protein-coupled receptor kinase 3, sequence (P35626 whole entry): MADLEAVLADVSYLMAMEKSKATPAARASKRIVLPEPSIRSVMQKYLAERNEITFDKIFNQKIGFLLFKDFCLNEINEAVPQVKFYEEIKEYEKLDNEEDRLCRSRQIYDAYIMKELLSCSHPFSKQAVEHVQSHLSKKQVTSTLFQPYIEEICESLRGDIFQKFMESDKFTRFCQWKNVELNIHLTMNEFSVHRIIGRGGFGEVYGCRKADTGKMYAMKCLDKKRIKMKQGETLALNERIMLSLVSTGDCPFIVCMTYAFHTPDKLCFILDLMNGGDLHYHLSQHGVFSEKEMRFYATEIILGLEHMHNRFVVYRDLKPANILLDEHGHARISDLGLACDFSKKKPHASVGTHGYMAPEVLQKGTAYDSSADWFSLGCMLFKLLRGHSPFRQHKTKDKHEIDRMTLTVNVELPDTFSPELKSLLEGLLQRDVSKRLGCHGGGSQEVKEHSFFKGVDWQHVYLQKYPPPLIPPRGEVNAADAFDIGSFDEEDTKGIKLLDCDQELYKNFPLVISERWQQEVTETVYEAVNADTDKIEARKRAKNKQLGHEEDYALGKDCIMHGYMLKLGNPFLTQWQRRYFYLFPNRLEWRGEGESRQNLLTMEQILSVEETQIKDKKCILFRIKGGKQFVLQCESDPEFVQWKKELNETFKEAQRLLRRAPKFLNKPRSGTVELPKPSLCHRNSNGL
compound,measurement,setting,value
COc1ncc(F)cc1CNc1ccc(Cc2c[nH]c3ncc(C)cc23)c(F)n1 [PLX-5622],pIC50,[1],< 6.00
same,pIC50,[2],< 6.00
same,pIC50,Ephrin type-B receptor 1,< 6.00
same,pIC50,[3],< 6.00
same,pIC50,[4],< 6.00
same,pIC50,[5],< 6.00
same,pIC50,Insulin receptor,< 6.00
same,pIC50,[6],< 6.00
same,pIC50,Sphingosine kinase 1,< 6.00
same,pIC50,[7],< 6.00
same,clearance,[8],2.1 mL/min/kg
same,clearance,[9],3.7 mL/min/kg
same,Vd,[10],1.6 L/kg
same,AUC at 4320 h,[11],218 µg·h/mL
same,concentration,[12],3.35 µM
same,Time,Mus musculus [13],0 s
same,Activity,Mus musculus [14],76
same,Activity,Mus musculus [15],15.313%
same,Activity,[16],10.895 RPKM
same,Activity,[17],0 RPKM
same,Activity,[18],82.746%
same,Activity,[19],77.958%
same,Activity,[20],4
